In the library only some 2.9% were active in any assay of this set; here they are far more common.
HTRA1 inhibitor – HTRA1 serine protease inhibitors, primary screen, biochemical, fluorescence polarization, HTS | recombinant HTRA1, FP-rhodamine activity-based probe | inhibition, % at 5.96 µM | 340,000 compounds, 0.5% hits | AID 504803, 2011; in the data active means inhibition above about 36%
TCR-CD3 inh – inhibitors of human TCR-CD3 interaction, primary screen, biochemical, fluorescence, TAMRA-labeled TCR probe | T-cell receptor (TCR) | inhibition, % at 9.4 µM | 360,000 compounds, 0.37% hits | AID 651800, 2012; in the data active means inhibition above about 19%;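 further: recombinant mutant TCR 2C K166C tagged with TAMRA read by polarization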
PRMT1 inh – PRMT1 methyltransferase inhibitors, primary screen, biochemical, fluorescence polarization | 370,000 compounds, 1.3% hits | inhibition, % at 2.79 µM | recombinant PRMT1, activity-based probe fluorescence polarization;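 active means inhibition above about 21% made by adding two undisclosed values, limit read from the data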
SIAE primary – human SIAE inhibitors, primary screen, biochemical, fluorescence polarization, FP-Rh probe, 1536-well HTS; inhibition, % at 9.66 µM; 370,000 compounds, 0.69% hits; AID 1053197, 2014; SIAE FP-Rh probe binding;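 active means inhibition above a cutoff: mean of compounds within the control limits plus 3 SD of those, cut at about 17% in these data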
ATG4B inh – ATG4B protease inhibitors, primary screen, biochemical, fluorescence, uHTS. AID 504462, 2011. inhibition, % at 8.33 µM. ATG4B cleavage of LC3-PLA2, NBD-HPC fluorescence, 1 h. Cysteine protease ATG4B (Homo sapiens), Q9Y4P1. 340,000 compounds, 0.51% hits; in the data active means inhibition above about 40%
Target sequence (Q9Y4P1 whole entry, looked up): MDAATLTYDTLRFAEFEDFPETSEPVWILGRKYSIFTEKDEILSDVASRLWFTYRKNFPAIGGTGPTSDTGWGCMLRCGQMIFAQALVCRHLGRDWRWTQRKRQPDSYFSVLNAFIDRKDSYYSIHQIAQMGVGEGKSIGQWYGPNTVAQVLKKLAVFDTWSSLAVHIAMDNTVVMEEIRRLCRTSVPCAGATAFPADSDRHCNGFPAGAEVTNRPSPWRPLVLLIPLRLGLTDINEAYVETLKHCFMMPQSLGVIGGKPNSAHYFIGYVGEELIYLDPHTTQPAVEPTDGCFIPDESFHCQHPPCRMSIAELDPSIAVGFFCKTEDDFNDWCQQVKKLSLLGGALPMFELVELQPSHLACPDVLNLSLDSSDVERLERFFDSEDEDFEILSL
ABHD4 inh – ABHD4 inhibitors, primary screen, biochemical, fluorescence polarization, mouse; (Lyso)-N-acylphosphatidylethanolamine lipase (Mus musculus), Q8VD66; purified mABHD4, FP-Rh probe fluorescence polarization; inhibition, % at 8.92 µM; 370,000 compounds, 0.54% hits; AID 720543, 2013;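 active means inhibition exceeding the mean over every tested compound plus 3 SD, cut at about 30% in these data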
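Assay system: wild-type mouse ABHD4 protein; compound: single nominal dose of 8.92 µM, 0.89% DMSO final; schedule: 45 min + 60 min at 25 °C; measured by: FP readout, ex 525 nm / em 598 nm; evaluation: % inhibition of FP-Rh probe binding versus controls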
PRMT1 confirm – PRMT1 methyltransferase inhibitors, confirmation, biochemical, fluorescence polarization, triplicate. 3,300 compounds, 42% hits. recombinant His-PRMT1, activity-based probe fluorescence polarization. shares compounds with PRMT1 inh. inhibition, % at 2.79 µM;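 active means mean inhibition across replicates above the hit cutoff derived for the earlier primary screen, cut at about 22% in these data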
Each line names hits and unclear results; the compound was inactive in the other large screens (follow-up assays come after a bar, where shown).

O=C(Cn1sc2ccccc2c1=O)Nc1ccc(F)cc1	PRMT1 inh 91 (no result: ATG4B inh) | PRMT1 confirm 91
Cc1ccc(NC(=O)Cn2sc3nc(C)cc(C)c3c2=O)c(Cl)c1	PRMT1 inh 79 | PRMT1 confirm 88
CC(=O)c1sc2nsc(SCCN3CCOCC3)c2c1N	PRMT1 inh 66.7 (no result: HTRA1 inhibitor) | PRMT1 confirm inactive
Cc1[nH]nc2c1C(c1cccc(C(F)(F)F)c1)NC2=O (configuration not stated)	none (no result: HTRA1 inhibitor, ATG4B inh)
O=C(Nc1ccc(OC(F)(F)F)cc1)Nc1c(-c2ccc(F)cc2)nc2ncccn12	none (no result: HTRA1 inhibitor, TCR-CD3 inh, ATG4B inh)
CC(=O)Nc1cccc(N2C(=O)CC(N3CCC(C(=O)N4CCCCC4)CC3)C2=O)c1 (configuration not stated)	PRMT1 inh 79 | PRMT1 confirm inactive
CCOC(=O)C1=C(C)N=c2s/c(=C\c3ccc(OCC(=O)O)cc3)c(=O)n2C1c1ccccc1 (configuration not stated)	PRMT1 inh 34 | PRMT1 confirm inactive
CCCC1CCC2(CC1)CCC2OC(=O)Nc1cc(C)cc(C)c1 (configuration not stated)	none (no result: HTRA1 inhibitor, TCR-CD3 inh, ATG4B inh)
COc1ccccc1-n1c(SCC(=O)NC(C)(C)C)nc(O)cc1=O	none
O=C(O)CN1C(=O)/C(=C2\C(=O)N(Cc3ccccc3Cl)c3ccccc32)SC1=S	none
C/C=C\C=C/C(=O)Nc1cccc(C2=NOC3(C2)C[C@H](C(N)=O)N(C(=O)Cc2ccc([N+](=O)[O-])cc2)C3)c1 (some centres not stated)	PRMT1 inh 42 | PRMT1 confirm 52
Cc1cc(C)c(Cn2cnc(-c3ccc([N+](=O)[O-])cc3)c2)c(C)c1	PRMT1 inh 46 | PRMT1 confirm inactive
S=C(NCc1ccco1)Nc1cc(-c2ccccc2)[nH]n1	PRMT1 inh 32 | PRMT1 confirm 29
O=C(CN1C(=O)CCSc2ccccc21)Nc1cccc(Cl)c1F	none (no result: HTRA1 inhibitor, TCR-CD3 inh, ATG4B inh)
S=c1[nH]nc(-c2cc(-c3ccco3)[nH]n2)n1-c1cccc2ccccc12	PRMT1 inh 36.3 | PRMT1 confirm 33.2
CCOC(=O)C1=C(C)N=c2s/c(=C\c3ccc(C(=O)O)cc3)c(=O)n2C1c1ccc(F)cc1 (configuration not stated)	none
O=C(CC(SCCO)c1ccc2c(c1)OCO2)c1cccs1 (configuration not stated)	PRMT1 inh 30 | PRMT1 confirm 32
N#CC1=C(N)NC(=S)C(C(N)=O)C1c1ccc([N+](=O)[O-])cc1 (configuration not stated)	PRMT1 inh 67 | PRMT1 confirm inactive
C[C@H](CO)N1C[C@H](C)[C@@H](CN(C)S(=O)(=O)c2cccs2)Oc2ccc(NC(=O)Nc3ccc4c(c3)OCO4)cc2C1=O	none
COc1ccc(NC(=O)NS(=O)(=O)c2ccc(C)cc2)cn1	PRMT1 inh 105 | PRMT1 confirm inactive
Cc1cccc2cc3c(N)c(C#N)sc3nc12	none
O=C(CCSc1ccc(Cl)cc1)c1cccs1	PRMT1 inh 48 | PRMT1 confirm 43
O=C(C1CCCCC1)n1ccc2ccc(-c3ccc4ccn(Cc5ccccc5)c4c3)cc21	none (no result: HTRA1 inhibitor, TCR-CD3 inh, ATG4B inh)
Cc1ccc[n+](-c2nc([O-])sc2C=O)c1	PRMT1 inh 58 | PRMT1 confirm 62
CCN(CC)c1ccc(N=C2C=CC(=O)C=C2NC(C)=O)cc1	PRMT1 inh 54.4 (no result: HTRA1 inhibitor) | PRMT1 confirm inactive
Cc1nnc(SCC2=C(C(=O)O)N3C(=O)C(NC(=O)c4cc(F)c(F)cc4Cl)C3SC2)s1 (configuration not stated)	PRMT1 inh 34 | PRMT1 confirm inactive
CC(C)n1nnnc1C1(C)CCSCC(=O)N1Cc1cccc(C(F)(F)F)c1 (configuration not stated)	none (no result: HTRA1 inhibitor, TCR-CD3 inh, ATG4B inh)
CC(=O)Nc1cccc(C(=O)/C=C/c2ccc(/C=C/C(=O)c3cccc(NC(C)=O)c3)cc2)c1	none (no result: HTRA1 inhibitor, ATG4B inh)
CC(=O)N(c1cccc(C)c1)C1SC(=O)N(c2ccccc2)C1=O (configuration not stated)	PRMT1 inh 32 | PRMT1 confirm 23
Cc1ccc(-c2cc(-c3ccc(Cl)cc3)c(C#N)c(N)n2)o1	PRMT1 inh 42 | PRMT1 confirm 63
Cc1ccc(-n2c(SCC(=O)Nc3cccc4ccccc34)nnc2-c2cccs2)cc1	none (no result: HTRA1 inhibitor, TCR-CD3 inh, ATG4B inh)
CC(=O)Nc1ccc2cc3ccc(NC(C)=O)cc3nc2c1	PRMT1 inh 37.0 | PRMT1 confirm 21.8
Cc1ccccc1NC(=O)Cn1nnc(-c2ccncc2)n1	none (no result: HTRA1 inhibitor, TCR-CD3 inh, ATG4B inh)
CN=C1NC(=O)/C(=C\c2cc(C)n(-c3ccccc3F)c2C)S1	none (no result: HTRA1 inhibitor, TCR-CD3 inh, ATG4B inh)
CC(C)c1ccc(OCC(=O)N2CCc3ccccc3C2)cc1	none
Cc1ccc(-c2cc(-c3ccc4c(c3)OCO4)c(C#N)c(N)n2)o1	PRMT1 inh 44 | PRMT1 confirm 31
N#CC1=C(N)S[C@@H](C(=O)c2ccc(F)cc2)[C@@H]1c1cccs1	PRMT1 inh 34.7 | PRMT1 confirm inactive
CN(C)S(=O)(=O)c1cccc(C(=O)N/N=C\c2ccc(-c3ccccn3)cc2)c1	none (no result: HTRA1 inhibitor, TCR-CD3 inh, ATG4B inh)
CC(=O)Nc1ccc(C2=NNC(=Nc3cccc(S(=O)(=O)N(C)C)c3)SC2)cc1	none (no result: TCR-CD3 inh, PRMT1 inh, SIAE primary, ABHD4 inh)
CCN(CCNC(=O)[C@H]1C=C(OC)C(=O)C[C@H](c2ccccc2)[C@H]1C)C(C)=O	none (no result: HTRA1 inhibitor, TCR-CD3 inh, ATG4B inh)

Source: PubChem BioAssay
